Laboratory results taken from ChEMBL document CHEMBL5236592, “Induction of Ferroptosis in Glioblastoma and Ovarian Cancers by a New Pyrrole Tubulin Assembly Inhibitor” (J Med Chem, 2022).
Active and inactive are the calls of the source.

Experiments:
Format in all cases: functional, organism-based
Details in all cases: time 40.0 day
[1] = test system: SK-OV-3; assay: Induction of ferroptosis-mediated antitumor activity against human SK-OV-3 cells xenografted in BALB/C nu/nu mouse assessed as increase in malondialdehyde level in tumor at 25 mg/kg, ip administered every 2 days for 40 days by biochemical analysis
Procedure, shortened: (§1)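 U-87 MG or SKOV-3 sc xenografts (1 × 10^8 cells/mL) in female BALB/c nu/nu mice, 4 per group. Given 25 mg/kg ip in 100 μL every 2 days, or saline. Tumors harvested on day 40 and assayed for LPO, MDA, lactic acid, total glutathione (GSH + GSSG), ATP and Fe2+.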

[2] = test system: U-87MG ATCC; assay: Induction of ferroptosis-mediated antitumor activity against human U-87 MG cells xenografted in BALB/C nu/nu mouse assessed as increase in Fe2+ level in tumor at 25 mg/kg, ip administered every 2 days for 40 days; procedure, shortened: as §1
[3] = test system: SK-OV-3; assay: Induction of ferroptosis-mediated antitumor activity against human SK-OV-3 cells xenografted in BALB/C nu/nu mouse assessed as increase in Fe2+ level in tumor at 25 mg/kg, ip administered every 2 days for 40 days; procedure, shortened: as §1
[4] = test system: Mus musculus; assay: Upregulation of Acsf2 mRNA expression in tumor of BALB/C nu/nu mouse xenografted with human U-87 MG cells at 25 mg/kg, ip administered every 2 days for 40 days by qPCR analysis
Procedure, shortened: (§2)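 Female BALB/c nu/nu mice bearing sc U-87 MG or SKOV-3 xenografts were dosed ip at 25 mg/kg (100 μL) every 2 days, or given saline, and tumors were taken at day 40. RNA was extracted from about 20 mg of tissue. qPCR ran 40 cycles (95 °C 15 min; 94 °C 20 s; 60 °C 34 s) on a 69-gene panel. Fold change was by 2^–ΔΔCt, with ≥1.5 counted as increased.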

[5] = test system: Mus musculus; assay: Upregulation of Sat1 mRNA expression in tumor of BALB/C nu/nu mouse xenografted with human U-87 MG cells at 25 mg/kg, ip administered every 2 days for 40 days by qPCR analysis
Procedure, shortened: (§3)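 Female BALB/c nu/nu mice, 10 weeks old, 4 per group. Inoculated s.c. with 1 × 10^8 cells/mL of log-phase U-87 MG or SKOV-3 cells. Dosed i.p. with 100 μL at 25 mg/kg every 2 days; controls got 100 μL saline. Tumors harvested on day 40. RNA extracted from about 20 mg of tissue. qPCR panel of 69 genes, 40 cycles (94 °C 20 s, 60 °C 34 s). Analysed by 2–ΔΔCt; fold ≥1.5 taken as increased.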

[6] = test system: Mus musculus; assay: Upregulation of Fancd2 mRNA expression in tumor of BALB/C nu/nu mouse xenografted with human U-87 MG cells at 25 mg/kg, ip administered every 2 days for 40 days by qPCR analysis; procedure, shortened: as §2
[7] = test system: Mus musculus; assay: Upregulation of Akr1c3 mRNA expression in tumor of BALB/C nu/nu mouse xenografted with human U-87 MG cells at 25 mg/kg, ip administered every 2 days for 40 days by qPCR analysis; procedure, shortened: as §2
[8] = test system: Mus musculus; assay: Upregulation of Gpx4 mRNA expression in tumor of BALB/C nu/nu mouse xenografted with human U-87 MG cells at 25 mg/kg, ip administered every 2 days for 40 days by qPCR analysis; procedure, shortened: as §3
[9] = test system: Mus musculus; assay: Upregulation of Nrf2 mRNA expression in tumor of BALB/C nu/nu mouse xenografted with human U-87 MG cells at 25 mg/kg, ip administered every 2 days for 40 days by qPCR analysis; procedure, shortened: as §3
[10] = test system: Mus musculus; assay: Upregulation of Cars mRNA expression in tumor of BALB/C nu/nu mouse xenografted with human U-87 MG cells at 25 mg/kg, ip administered every 2 days for 40 days by qPCR analysis; procedure, shortened: as §2
[11] = test system: Mus musculus; assay: Upregulation of Cpx mRNA expression in tumor of BALB/C nu/nu mouse xenografted with human SK-OV-3 cells at 25 mg/kg, ip administered every 2 days for 40 days by qPCR analysis; procedure, shortened: as §2
[12] = test system: Mus musculus; assay: Upregulation of Slc7a11 mRNA expression in tumor of BALB/C nu/nu mouse xenografted with human SK-OV-3 cells at 25 mg/kg, ip administered every 2 days for 40 days by qPCR analysis; procedure, shortened: as §3
[13] = test system: Mus musculus; assay: Upregulation of Rpl8 mRNA expression in tumor of BALB/C nu/nu mouse xenografted with human SK-OV-3 cells at 25 mg/kg, ip administered every 2 days for 40 days by qPCR analysis; procedure, shortened: as §3
[14] = test system: Mus musculus; assay: Upregulation of Gpx4 mRNA expression in tumor of BALB/C nu/nu mouse xenografted with human SK-OV-3 cells at 25 mg/kg, ip administered every 2 days for 40 days by qPCR analysis; procedure, shortened: as §3
[15] = test system: Mus musculus; assay: Upregulation of Gclm mRNA expression in tumor of BALB/C nu/nu mouse xenografted with human SK-OV-3 cells at 25 mg/kg, ip administered every 2 days for 40 days by qPCR analysis; procedure, shortened: as §2
[16] = test system: Mus musculus; assay: Upregulation of Nrf2 mRNA expression in tumor of BALB/C nu/nu mouse xenografted with human SK-OV-3 cells at 25 mg/kg, ip administered every 2 days for 40 days by qPCR analysis; procedure, shortened: as §3
[17] = test system: Mus musculus; assay: Upregulation of Hspb5 mRNA expression in tumor of BALB/C nu/nu mouse xenografted with human SK-OV-3 cells at 25 mg/kg, ip administered every 2 days for 40 days by qPCR analysis; procedure, shortened: as §3
[18] = test system: Mus musculus; assay: Upregulation of Ttc35 mRNA expression in tumor of BALB/C nu/nu mouse xenografted with human SK-OV-3 cells at 25 mg/kg, ip administered every 2 days for 40 days by qPCR analysis; procedure, shortened: as §3
[19] = test system: Mus musculus; assay: Upregulation of Sat1 mRNA expression in tumor of BALB/C nu/nu mouse xenografted with human SK-OV-3 cells at 25 mg/kg, ip administered every 2 days for 40 days by qPCR analysis; procedure, shortened: as §3
[20] = test system: SK-OV-3; assay: Induction of ferroptosis-mediated antitumor activity against human SK-OV-3 cells xenografted in BALB/C nu/nu mouse assessed as reduction in FTH1 protein expression in tumor at 25 mg/kg, ip administered every 2 days for 40 days by immunofluoresence staining based assay
Procedure, shortened: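 Xenografts of U-87 MG or SKOV-3 (1 × 10^8 cells/mL, sc) in female BALB/c nu/nu mice, 4 per group. Treated ip at 25 mg/kg in 100 μL every 2 days versus saline, tumors collected at day 40. Paraffin sections (6 μm) were blocked at 37 °C for 30 min, then incubated with rabbit anti-GPX4 or anti-FTH1 and then Alexa Fluor 488 anti-rabbit, each for 45 min at 37 °C.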

Measured: Activity

COc1cc(C(=O)c2cn(-c3ncccn3)cc2-c2ccco2)cc(OC)c1OC
active: all assays above
